Measurements of several laboratories.
Each line is one published result; the experiments were not run side by side.
Read-out: cell growth or viability

Compound	cell line	technique	time	IC50 [µM]
CN(C)CCOc1cc(NC(=O)c2cc(Cl)cc(C(=O)Nc3cc(OCCN(C)C)c4ccccc4n3)n2)nc2ccccc12	U2OS	ATP luminescence	72 h	2.2
CSc1nc(NC(=S)NCCc2ccccc2)n(-c2ccc(C(=O)O)cc2)n1	RPE-1	MTT	–	28.3
CCCCc1ccc2[nH]c(NC(=O)OC)nc2c1	SCC-9	CCK-8	72 h	0.0769
CC(C)C[C@H](NC(=O)[C@H](Cc1ccccc1)NC(=O)c1cnccn1)B(O)O	SK-N-SH	ATP luminescence	–	0.008
COc1cc(C)c(-c2c(C)cc(OC)c3c(=O)cc(-c4ccc(Br)cc4)oc23)c2oc(-c3ccc(Br)cc3)cc(=O)c12	HeLa	MTT	48 h	35.8
NCCOc1cc(NC(=O)c2cccc(C(=O)Nc3cc(OCCN)c4ccccc4n3)n2)nc2ccccc12	U2OS	ATP luminescence	72 h	0.7
N[C@@H](CC(=O)N1CCN(C(c2ccc(F)cc2)c2ccc(F)cc2)CC1)C(=O)N1Cc2ccccc2C1	SKM-1	ATP luminescence	48 h	0.346
COc1cc(C)c(-c2c(C)cc(OC)c3c(=O)cc(-c4ccc(N(C)C)cc4)oc23)c2oc(-c3ccc(N(C)C)cc3)cc(=O)c12	HeLa	MTT	48 h	1.4
NCCCOc1cc(NC(=O)c2cc(OCCN)cc(C(=O)Nc3cc(OCCCN)c4ccccc4n3)n2)nc2ccccc12	U2OS	ATP luminescence	72 h	14.1
CC1=CC(C)(C)N(Cc2ccccc2)c2ccc(O)cc21	PLC5	MTT	72 h	11
C[S@@+]([O-])CCCCN=C=S	Hepa-1c1c7	–	–	15.2
CSc1nc(/N=C/c2cc([N+](=O)[O-])ccc2O)n(-c2ccc(C(=O)O)cc2)n1	RPE-1	MTT	–	24
COc1cc(-c2ncn(/C=C\C(=O)OC(C)C)n2)cc(C(F)(F)F)c1	HEL	–	72 h	0.104
NCCCOc1cc(NC(=O)c2cc(OCc3c[nH]nn3)cc(C(=O)Nc3cc(OCCCN)c4ccccc4n3)n2)nc2ccccc12	U2OS	ATP luminescence	72 h	> 40
CSc1nc(N)n(-c2ccc(C(=O)O)cc2)n1	RPE-1	MTT	–	41.8
COc1cc(C(=O)Nc2cc(OCCN3CCCC3)c3ccccc3n2)nc(C(=O)Nc2cc(OCCN3CCCC3)c3ccccc3n2)c1	U2OS	ATP luminescence	72 h	1.6
CN1c2ccccc2C(=O)N2[C@H](C(=O)Nc3ccc(C(=O)Nc4ccccc4N)cc3)Cc3c([nH]c4ccccc34)[C@@H]12	HEL	–	–	0.66
CSc1nc(/N=C/c2cc(Br)ccc2O)n(-c2ccc(C(=O)O)cc2)n1	RPE-1	MTT	–	37.6
O=C(Nc1cc(OCCN2CCCC2)c2ccccc2n1)c1cc(OCCN2CCCC2)cc(C(=O)Nc2cc(OCCN3CCCC3)c3ccccc3n2)n1	U2OS	ATP luminescence	72 h	2.1
COc1cc(/C=N/c2nc(SC)nn2-c2ccc(C(=O)O)cc2)ccc1O	RPE-1	MTT	–	29.8
CC(C)[C@H](N)C(=O)N1CCC[C@H]1B(O)O	HEL	ATP luminescence	48 h	> 60
Nc1nc(Oc2ccccc2)nn1-c1ccc(C(=O)O)cc1	RPE-1	MTT	–	25.7
C#CCOc1cc(C(=O)Nc2cc(OCCN)c3ccccc3n2)nc(C(=O)Nc2cc(OCCN)c3ccccc3n2)c1	U2OS	ATP luminescence	72 h	4.9
FC(F)(F)c1ccc(C(c2c[nH]c3ccccc23)c2c[nH]c3ccccc23)cc1	U2OS	ATP luminescence	22 h	12.6
COc1cc(Nc2nccc(-c3cnn4nc(OC)ccc34)n2)cc(C(F)(F)F)c1	SK-N-SH	ATP luminescence	–	0.97
O=C(O)c1ccc(-n2nc(Oc3ccccc3)nc2/N=C/c2cc([N+](=O)[O-])ccc2O)cc1	RPE-1	MTT	–	26.8
CC[C@@H](C)[C@H](N)C(=O)N1Cc2ccccc2C1	SKM-1	ATP luminescence	48 h	0.181
CS(=O)(=O)c1nc(N)n(-c2ccc(C(=O)O)cc2)n1	RPE-1	MTT	–	34.2
NCCOc1cc(NC(=O)c2cc(OCc3c[nH]nn3)cc(C(=O)Nc3cc(OCCN)c4ccccc4n3)n2)nc2ccccc12	U2OS	ATP luminescence	72 h	> 40
CC(=O)c1ccc(O)cn1	Hepa-1c1c7	crystal violet	48 h	> 100
